# PTEN del growth = growth suppression of PTEN-null HCT116, primary screen, cell-based, CellTiter-Glo | HCT116 PTEN-null viability, 60 h; hits give low values | AID 827, 2007 | viability, % at 10 µM | 1.2% of 140,000 active;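 active means viability at or below a set limit, 4 SD under the median of all tested compounds, cut at about 3.7% in these data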;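 further: PTEN knockout HCT116 line with beta catenin targeted HCT116 as companion control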
# Fibroblast inh = antiproliferative effect on LL 47 fibroblasts – human, LL 47 cells, CellTiter-Glo luminescence, primary screen; LL 47 human lung fibroblast viability, ATP luminescence; hits give low values; viability, % at 10 µM; 1.1% of 85,000 active; AID 719, 2007;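 active means viability at or below 50% in the single dose screen; inactive means viability above 50%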;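 further: compound exposure lasted 72 h before the ATP readout; 100% = median luminescence of untreated cell-only wells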
#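 test system = LL 47 human lung fibroblasts | amount = 1,150 fibroblasts seeded per well | medium = 15% FBS in IMEM | times = overnight cell rest, 72 h compound treatment at 37 °C | measured by = CellTiter-Glo luminescence measuring cellular ATP | read-out = viability percentage against median untreated-cell control | benchmarks = cell-only wells, no compound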
# HUVEC inhibit = inhibitors of HUVEC proliferation, primary screen, cell-based, 384-well | 1.1% of 86,000 active | CellTiter-Glo luminescence, 72 h; hits give low values | AID 648, 2007 | viability, % at 10 µM (by protocol);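 active means viability at or below 30%; inactive means viability above 30%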;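 further: 100% = median luminescence of DMSO-only cell control wells on each plate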
# H69AR growth 86K = proliferation blockers of H69AR lung cancer cells, primary screen, cell-based, human, 86K library; viability, % at 10 µM; 6% of 85,000 active; H69AR lung tumor viability, ATP luminescence, 72 h; hits give low values; AID 598, 2007;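 active means viability at or below 40%; inactive means viability above 40%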;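 further: multidrug resistant small cell line overexpressing MRP-1 efflux transporter; 100% = mean luminescence of untreated control wells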
# bCat KO growth = primary screen for growth suppressors in beta-catenin knockout HCT116 cells (colon tumor, human); 1.5% of 140,000 active; AID 818, 2007; HCT116 beta-catenin knockout viability, CellTiter-Glo, 60 h; hits give low values; viability, % at 10 µM;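 active means viability at or under a set limit, the compound median less 4 SD, cut at about 6% in these data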;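 further: 0% = Hyamine 1622 control at 20 µM and 100% = untreated cell control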
# An asterisk follows results filed as active; . = not tested or not shown. This is one part of a sample in which hits are shown more often than they occur.
SMILES,PTEN del growth,Fibroblast inh,HUVEC inhibit,H69AR growth 86K,bCat KO growth
Cc1nc(N2CCN(C(=O)c3ccc(Cl)cc3)CC2)c(C#N)c2c1COC(C)(C)C2,70,95,99,37*,66
CCNc1nc(OC)nc(N2CCC(Cc3ccccc3)CC2)n1,82,.,.,.,74
Cc1cc(NC(=O)CSc2nc3c(sc4ccccc43)c(=O)n2CCc2ccccc2)n[nH]1,90,113,101,90,95
CC(NC(=S)Nc1ccc(S(=O)(=O)N2CCOCC2)cc1)C1CC2CCC1C2 (configuration not stated),55,.,.,.,69
C=CCOc1c(Br)cc(/C=N/n2c(CC)n[nH]c2=S)cc1Br,88,.,.,.,87
Nc1c(C(=O)NCCN2CCOCC2)c2nc3ccccc3nc2n1-c1ccc2c(c1)OCO2,81,75,85,36*,90
FC(F)Sc1ccc(NC(=S)NCC2CCCCC2)cc1,6,83,43,5.1*,12
CCSc1nc(-c2ccccc2)c2cc(Cl)ccc2n1,85,.,.,.,84
CCCn1c(=O)c2ccccc2n2c(SCc3nc4ccccc4s3)nnc12,79,.,85,31*,87
Cc1cc(C)cc(C(=O)N2CC(=O)Nc3ccccc32)c1,16,50*,45,35*,18
CC(=O)Oc1ccc(N(C(C)=O)S(=O)(=O)c2ccc(C)c([N+](=O)[O-])c2)cc1,91,.,.,.,93
C#CCOC(=O)c1ccccc1C(=O)n1nnc2ccccc21,90,97,89,38*,89
Cc1ccc(C(=O)N2NC(c3ccc(F)cc3)C3C(=O)N(c4ccc(C)c(C)c4)C(=O)C32)cc1 (configuration not stated),94,.,.,.,96
CS(=O)(=O)c1nc(-c2ccccc2)cc(-c2ccccc2)c1C#N,2.4*,40*,39,1.5*,1.9*
N=c1n(CC(=O)c2ccc([N+](=O)[O-])cc2)c2ccccc2n1Cc1ccc(Cl)cc1,1.6*,.,.,.,1.3*
O=C(O)C1Cc2[nH]cnc2C(c2ccccc2O)N1 (configuration not stated),90,.,.,.,80
CCN(CC)C(=O)CSc1nc(N)c2c3c(sc2n1)CC(C)CC3 (configuration not stated),85,97,89,37*,78
CCOC(=O)c1sc2nc(C(C)C)c3c(c2c1N)CC(C)(C)OC3,17,48*,64,50,19
CCOC(=O)c1c(NC(=O)c2nn(CC)cc2Br)c(C#N)nn1-c1ccccc1,84,93,81,40*,85
CCn1c(SCC(=O)N2CCOCC2)nc2sc3c(c2c1=O)CCCC3,103,88,98,39*,99
Cc1ccc(S(=O)(=O)C2C(=O)N(C)C3(C)CC2c2ccccc2O3)cc1C (configuration not stated),102,.,.,.,89
Cc1cc(C)n(-c2nc(N(c3ccccc3)c3ccccc3)nc(-n3nc(C)cc3C)n2)n1,19,38*,37,12*,21
CCSC1=C(C#N)C(c2cccs2)C(C(=O)OC)=C(C)N1 (configuration not stated),89,90,92,69,86
N#CC1(C#N)CC(C=O)=C(N)C1(C#N)CC(=O)C12CC3CC(CC(C3)C1)C2 (configuration not stated),86,.,.,.,85
Cc1ccc2c(c1)CCCN2C(=O)c1ccoc1C,86,103,85,34*,87
SMILES,PTEN del growth,Fibroblast inh,HUVEC inhibit,H69AR growth 86K,bCat KO growth
CC(=NCCN1CCN(C(C)=C2C(=O)c3ccccc3C2=O)CC1)C1=C(O)CC(C)(C)CC1=O,87,.,.,.,91
COC(=O)Cc1c[nH]c2cccc(OCC(O)CN(Cc3ccccc3)C(C)C)c12 (configuration not stated),62,91,94,88,57
CC1Cc2ccccc2N1C(=O)COC(=O)Cn1nnc(-c2ccccc2)n1 (configuration not stated),98,101,98,22*,98
Cc1c(C(=O)/C=C/c2cccs2)oc2ccc(F)cc12,65,89,85,21*,65
COc1ccccc1-c1cc(C(F)(F)F)nc(S(=O)(=O)CCCC(=O)NC(C)C)n1,4,.,.,.,6.0*
CCCCCCC(=O)NC(Nc1ccc(S(N)(=O)=O)cc1)C(Cl)(Cl)Cl (configuration not stated),76,.,.,.,71
CCC(=O)Nc1ccc(N2CCN(S(C)(=O)=O)CC2)cc1,94,.,.,.,91
O=C(N=Nc1c(O)n(Cc2ccccc2)c2ccccc12)c1ccc(O)cc1,46,.,.,.,59
CC1(C)Nc2ccc(O)cc2-c2c1ssc2=S,78,88,27*,68,80
COc1cc(OC)c(C#N)c(S(=O)(=O)Cc2ccccc2)c1,93,92,95,77,97
O=c1c2ccccc2nc2c3ccccc3c(NCCN3CCOCC3)nn12,2.5*,33*,36,19*,1.9*
Cc1cccc(-n2ncc3c(NCc4ccccn4)ncnc32)c1,86,114,101,89,96
CCCn1c(O)c(/C=C2\C=NN=C2c2ccccc2)sc1=S,37,.,.,.,32
CCc1c(C)c(C#N)c2nc3ccccc3n2c1NCC1CCCO1 (configuration not stated),100,100,104,32*,92
O=C(Nc1ncccc1Cl)C(Sc1ccccc1)c1ccccc1 (configuration not stated),91,.,.,.,92
CC(C)(C)S(=O)(=O)c1nc2ccccc2s1,96,98,90,79,91
C=CCc1cccc(/C=N/NC(=O)CNc2ccccc2)c1O,3.0*,.,.,.,3.7*
Cc1cc(NC(=O)CSc2nc3c(sc4ccccc43)c(=O)n2CCCN2CCOCC2)n[nH]1,91,39*,85,33*,12
Cc1ccc2cc(COC(=O)C3CCCO3)c(=O)[nH]c2c1 (configuration not stated),98,.,.,.,109
C=CCN=C(NC#N)SCC(=O)c1cccc(OC)c1,30,92,96,35*,51
CCN(CC(=O)N1CCc2ccccc2C1)S(=O)(=O)c1ccc2ccccc2c1,94,108,95,59,88
COc1cccc(C(c2nnnn2Cc2ccccc2)N2CCN(C3CCCC3)CC2)c1OC (configuration not stated),72,102,87,20*,67
CCN(CC)CCOc1ccc2c(c1)C(=NO)c1cc(OCCN(CC)CC)ccc1-2,2.0*,3.0*,12*,50,1.9*
COC(=O)C1C(=O)C=C(Nc2ccc(F)cc2)CC1c1ccc(OC)cc1 (configuration not stated),99,.,.,.,105
O=C(Nc1ccc(Cl)cc1)Nc1ccc2c(c1)N1CCN=C1S2,27,102,62,35*,25
CC1=C(C(=O)Nc2ccccc2)C(c2ccc(C)o2)N2C(=O)CSC2=N1 (configuration not stated),77,96,100,102,84
O=C(/C=C/c1ccco1)c1ccc(NC(=O)C23CC4CC(CC(C4)C2)C3)cc1,24,.,.,.,21

# Bioassay records (PubChem)
